# Assay results taken from ChEMBL document CHEMBL5058577, “EUbOPEN Chemogenomics Library 2 (Multiplex)” (2022).
# Test system: U2OS
# Assay: Multiplex assay against U2OS
# Format: toxicity, cell-based
# Settings: human
# Method in brief: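 On a CQ1 microscope at 37°C and 5% CO2, live cells were imaged after compound addition. They had been stained at seeding with Hoechst33342, BioTracker Green Microtubule Cytoskeleton Dye, MitoTracker Red and Annexin V Alexa Fluor 680. CellPathfinder machine-learning gating assigned cells to Hoechst high-intensity objects or normal cells, normal cells to healthy, pyknosed or fragmented nuclei, and pyknosed cells to mitotic or apoptotic. Tubulin, mitochondrial-mass and membrane-permeability phenotypes are per cents of healthy-nucleus cells.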
# [1] = 12 h, 1 µM, compound concentration 1 uM, replicate 1
# [2] = 12 h, 1 µM, compound concentration 1 uM, replicate 2
# [3] = 12 h, 10 µM, compound concentration 10 uM, replicate 1
# [4] = 12 h, 10 µM, compound concentration 10 uM, replicate 2
# [5] = 24 h, 1 µM, compound concentration 1 uM, replicate 1
# [6] = 24 h, 1 µM, compound concentration 1 uM, replicate 2
# [7] = 24 h, 10 µM, compound concentration 10 uM, replicate 1
# [8] = 24 h, 10 µM, compound concentration 10 uM, replicate 2
# [9] = 48 h, 1 µM, compound concentration 1 uM, replicate 1
# [10] = 48 h, 1 µM, compound concentration 1 uM, replicate 2
# [11] = 48 h, 10 µM, compound concentration 10 uM, replicate 1
# [12] = 48 h, 10 µM, compound concentration 10 uM, replicate 2
compound,measurement,setting,value
CSc1ccccc1N1CCN(CCCCCC(=O)NC2CCCc3ccccc32)CC1.Cl (configuration not stated),Population Apoptotic (%),[1],62%
same,Population Fragmented Nuclei (%),[1],22%
same,Population Healthy Nuclei (%),[1],61%
same,Population Hoechst High Intensity Objects (%),[1],9%
same,Population Membrane Permeable-Phenotype (%),[1],73%
same,Population Mitochondria Different-Phenotype (%),[1],71%
same,Population Mitotic Cells (%),[1],37%
same,Population Normal (%),[1],90%
same,Population Pyknosed Nuclei (%),[1],15%
same,Population Tubulin-Different-Phenotype (%),[1],88%
same,Total Cell Count,[1],222
same,Population Apoptotic (%),[2],36%
same,Population Fragmented Nuclei (%),[2],24%
same,Population Healthy Nuclei (%),[2],63%
same,Population Hoechst High Intensity Objects (%),[2],3%
same,Population Membrane Permeable-Phenotype (%),[2],51%
same,Population Mitochondria Different-Phenotype (%),[2],85%
same,Population Mitotic Cells (%),[2],63%
same,Population Normal (%),[2],96%
same,Population Pyknosed Nuclei (%),[2],11%
same,Population Tubulin-Different-Phenotype (%),[2],72%
same,Total Cell Count,[2],101
same,Population Apoptotic (%),[3],70%
same,Population Fragmented Nuclei (%),[3],41%
same,Population Healthy Nuclei (%),[3],39%
same,Population Hoechst High Intensity Objects (%),[3],8%
same,Population Membrane Permeable-Phenotype (%),[3],67%
same,Population Mitochondria Different-Phenotype (%),[3],90%
same,Population Mitotic Cells (%),[3],29%
same,Population Normal (%),[3],91%
same,Population Pyknosed Nuclei (%),[3],18%
same,Population Tubulin-Different-Phenotype (%),[3],96%
same,Total Cell Count,[3],221
same,Population Apoptotic (%),[4],84%
same,Population Fragmented Nuclei (%),[4],23%
same,Population Healthy Nuclei (%),[4],55%
same,Population Hoechst High Intensity Objects (%),[4],4%
same,Population Membrane Permeable-Phenotype (%),[4],60%
same,Population Mitochondria Different-Phenotype (%),[4],92%
same,Population Mitotic Cells (%),[4],16%
same,Population Normal (%),[4],95%
same,Population Pyknosed Nuclei (%),[4],21%
same,Population Tubulin-Different-Phenotype (%),[4],98%
same,Total Cell Count,[4],125
same,Population Apoptotic (%),[5],54%
same,Population Fragmented Nuclei (%),[5],22%
same,Population Healthy Nuclei (%),[5],60%
same,Population Hoechst High Intensity Objects (%),[5],6%
same,Population Membrane Permeable-Phenotype (%),[5],63%
same,Population Mitochondria Different-Phenotype (%),[5],63%
same,Population Mitotic Cells (%),[5],45%
same,Population Normal (%),[5],94%
same,Population Pyknosed Nuclei (%),[5],17%
same,Population Tubulin-Different-Phenotype (%),[5],75%
same,Total Cell Count,[5],250
same,Population Apoptotic (%),[6],58%
same,Population Fragmented Nuclei (%),[6],25%
same,Population Healthy Nuclei (%),[6],58%
same,Population Hoechst High Intensity Objects (%),[6],2%
same,Population Membrane Permeable-Phenotype (%),[6],46%
same,Population Mitochondria Different-Phenotype (%),[6],74%
same,Population Mitotic Cells (%),[6],41%
same,Population Normal (%),[6],97%
same,Population Pyknosed Nuclei (%),[6],15%
same,Population Tubulin-Different-Phenotype (%),[6],63%
same,Total Cell Count,[6],111
same,Population Apoptotic (%),[7],89%
same,Population Fragmented Nuclei (%),[7],44%
same,Population Healthy Nuclei (%),[7],28%
same,Population Hoechst High Intensity Objects (%),[7],6%
same,Population Membrane Permeable-Phenotype (%),[7],79%
same,Population Mitochondria Different-Phenotype (%),[7],81%
same,Population Mitotic Cells (%),[7],10%
same,Population Normal (%),[7],93%
same,Population Pyknosed Nuclei (%),[7],26%
same,Population Tubulin-Different-Phenotype (%),[7],91%
same,Total Cell Count,[7],219
same,Population Apoptotic (%),[8],94%
same,Population Fragmented Nuclei (%),[8],19%
same,Population Healthy Nuclei (%),[8],44%
same,Population Hoechst High Intensity Objects (%),[8],10%
same,Population Membrane Permeable-Phenotype (%),[8],90%
same,Population Mitochondria Different-Phenotype (%),[8],56%
same,Population Mitotic Cells (%),[8],5%
same,Population Normal (%),[8],89%
same,Population Pyknosed Nuclei (%),[8],37%
same,Population Tubulin-Different-Phenotype (%),[8],97%
same,Total Cell Count,[8],112
same,Population Apoptotic (%),[9],64%
same,Population Fragmented Nuclei (%),[9],25%
same,Population Healthy Nuclei (%),[9],53%
same,Population Hoechst High Intensity Objects (%),[9],8%
same,Population Membrane Permeable-Phenotype (%),[9],42%
same,Population Mitochondria Different-Phenotype (%),[9],56%
same,Population Mitotic Cells (%),[9],35%
same,Population Normal (%),[9],91%
same,Population Pyknosed Nuclei (%),[9],21%
same,Population Tubulin-Different-Phenotype (%),[9],50%
same,Total Cell Count,[9],272
same,Population Apoptotic (%),[10],95%
same,Population Fragmented Nuclei (%),[10],28%
same,Population Healthy Nuclei (%),[10],52%
same,Population Hoechst High Intensity Objects (%),[10],5%
same,Population Membrane Permeable-Phenotype (%),[10],41%
same,Population Mitochondria Different-Phenotype (%),[10],63%
same,Population Mitotic Cells (%),[10],4%
same,Population Normal (%),[10],94%
same,Population Pyknosed Nuclei (%),[10],18%
same,Population Tubulin-Different-Phenotype (%),[10],44%
same,Total Cell Count,[10],137
same,Population Apoptotic (%),[11],98%
same,Population Fragmented Nuclei (%),[11],43%
same,Population Healthy Nuclei (%),[11],18%
same,Population Hoechst High Intensity Objects (%),[11],15%
same,Population Membrane Permeable-Phenotype (%),[11],77%
same,Population Mitochondria Different-Phenotype (%),[11],33%
same,Population Mitotic Cells (%),[11],1%
same,Population Normal (%),[11],84%
same,Population Pyknosed Nuclei (%),[11],38%
same,Population Tubulin-Different-Phenotype (%),[11],75%
same,Total Cell Count,[11],232
same,Population Apoptotic (%),[12],100%
same,Population Fragmented Nuclei (%),[12],25%
same,Population Healthy Nuclei (%),[12],20%
same,Population Hoechst High Intensity Objects (%),[12],11%
same,Population Membrane Permeable-Phenotype (%),[12],85%
same,Population Mitochondria Different-Phenotype (%),[12],45%
same,Population Mitotic Cells (%),[12],0%
same,Population Normal (%),[12],88%
same,Population Pyknosed Nuclei (%),[12],54%
same,Population Tubulin-Different-Phenotype (%),[12],95%
same,Total Cell Count,[12],109
